Data as given in ChEMBL document CHEMBL1151726, “Interactions of antiviral indolo[2,3-b]quinoxaline derivatives with DNA” (2008).
Values joined by “and” are separate entries in the source; they are usually repeats but may differ in a detail not shown here. Equal entries are not always repeated. Active and inactive are the calls of the source. The rule behind the calls is not given here.

Columns and labels:
Human betaherpesvirus 5 = experiment: Antiviral activity against human cytomegalovirus; assay type: functional
[1] = Ratio of binding constant K for 3 base pair binding site poly(dA-dT)2 DNA to binding constant K for calf thymus DNA
DNA [2] = experiment: Binding affinity to calf thymus DNA assessed as drug-DNA intercalation at 5 to 10 uM by absorption spectra analysis; assay type: nucleic-acid assay; conditions: Bos taurus
In short: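 Ligands at 10 µM (monomeric) or 5 µM (dimeric) mixed 1:1 by volume with ct-DNA, 160 µM bases, in 10 mM phosphate pH 7.5, total Na+ 100 mM. Absorption spectra recorded at room temperature, several scans averaged.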

Nucleic Acid = experiment: Binding affinity to poly(dA-dT)2 DNA assessed as drug-DNA intercalation at 5 to 10 uM by emission spectra analysis; assay type: nucleic-acid assay
In short: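 Emission spectra recorded with and without poly(dA-dT)2 at 100 µM bases. Ligand at 10 µM (monomeric) or 5 µM (dimeric), room temperature, 10 mM phosphate pH 7.5, total Na+ 100 mM.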

[3] = Ratio of binding constant K for 2 base pair binding site poly(dA-dT)2 DNA to binding constant K for calf thymus DNA
DNA [4] = experiment: Binding affinity to calf thymus DNA assessed as drug-DNA intercalation at 5 to 10 uM by linear dichroism analysis; assay type: nucleic-acid assay; conditions: Bos taurus
In short: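 Flow linear dichroism with calf thymus DNA at 160 µM bases, ligand 10 µM (monomeric) or 5 µM (dimeric), 10 mM phosphate pH 7.5, Na+ 100 mM, room temperature. Spectra taken over 200–650 nm and baseline-corrected by subtracting the non-oriented sample spectrum.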

[5] = Ratio of binding constant K for poly(dA-dT)2 DNA to binding constant K for calf thymus DNA
[6] = Ratio of binding constant K for 4 base pair binding site poly(dA-dT)2 DNA to binding constant K for calf thymus DNA

Compound: Cc1cc2nc3c4ccccc4n(CCN(C)C)c3nc2cc1C [listing 1 of 2 here]
- inhibition (INH) (Human betaherpesvirus 5): 20%

Compound: C[N+](C)(CCC[N+](C)(C)CCn1c2ccccc2c2nc3ccccc3nc21)CCn1c2ccccc2c2nc3ccccc3nc21.[Br-].[Br-]
- inhibition (INH) (Human betaherpesvirus 5): 100%
- Ratio [1]: 1.9
- Activity (DNA [2]): Active
- Activity (Nucleic Acid): Active

Compound: Cc1cc2nc3c4ccccc4n(CCN(C)C)c3nc2cc1C.Cl
- inhibition (INH) (Human betaherpesvirus 5): 100%

Compound: Cc1cc2nc3c4ccccc4n(CCN(C)C)c3nc2cc1C [listing 2 of 2 here]
- Ratio [3]: 1.8 and 2.4
- Activity (DNA [2]): Active
- Activity (Nucleic Acid): Active
- Activity (DNA [4]): inactive

Compound: Cc1cc2nc3c4cc(N)ccc4n(CCN(C)C)c3nc2cc1C.Cl
- inhibition (INH) (Human betaherpesvirus 5): 100%
- Ratio [5]: 1.7
- Activity (DNA [2]): Active
- Activity (Nucleic Acid): Active

Compound: C[N+](C)(CCCCCC[N+](C)(C)CCn1c2ccccc2c2nc3ccccc3nc21)CCn1c2ccccc2c2nc3ccccc3nc21.[Br-].[Br-]
- inhibition (INH) (Human betaherpesvirus 5): 100%
- Ratio [6]: 3
- Activity (DNA [2]): Active
- Activity (Nucleic Acid): Active

Compound: Cc1cc2nc3c4ccccc4n(CCN(C)C)c3nc2cc1C.I
- inhibition (INH) (Human betaherpesvirus 5): 100%

Compound: Nc1nc2c(ncn2COC(CO)CO)c(=O)[nH]1 [GANCICLOVIR]
- inhibition (INH) (Human betaherpesvirus 5): 30%
